Measurements collected from several papers.
Compare with care: the assays were run in different laboratories. pEC50, pIC50: −log10 of the molar value.
Observed: cell growth or viability

`CCOC(=O)c1c(C)ncn1CC(c1cn(C)c2ccc([N+](=O)[O-])cc12)c1cn(C)c2ccc([N+](=O)[O-])cc12` has an inhibition of 21.1% (human Fibroblast; MTS; 20 µM, 24 h).
The pIC50 of `CC1(C)C(=O)NC2=C1C(=O)C(=O)c1ccccc12` is reported as less than 4.70 (HN-6; 72 h).
For `CC(C)=CCC[C@](C)(O)[C@H]1CC[C@]2(C)[C@@H]1[C@H](O)C[C@@H]1[C@@]3(C)CC[C@H](O[C@@H]4O[C@H](CO)[C@@H](O)[C@H](O)[C@H]4O[C@@H]4O[C@H](CO)[C@@H](O)[C@H](O)[C@H]4O)C(C)(C)[C@@H]3CC[C@]12C`, the IC20 was greater than 100 µM (BEAS-2B; MTT; 72 h).
The pEC50 of `CCCNc1ccnc(Nc2cccc(-c3cccnc3)c2)n1` is reported as 6.86 (MV4-11; ATP luminescence; 72 h).
The inhibition of `COC(=O)c1c(C)ncn1CC(c1c[nH]c2ccc(C)cc12)c1c[nH]c2ccc(C)cc12` is reported as 13.8% (human Fibroblast; MTS; 20 µM, 24 h).
`Cc1cc2c(cc1N1C(=O)c3cccc4c(CCCO)ccc(c34)C1=O)n(C)c(=O)n2C` (racemic) has a GI50 of 3.21 µM (769-P; resazurin).
With `COc1ccc(-c2ccc(-c3ccc(C(=N)N)nc3)s2)cc1` the GI50 was 1.63 µM (MDA-MB-468; SRB).
`CCCCCCCCCCCCCCCCOP(=O)([O-])OCC[N+](C)(C)C` has an inhibition of 46.2% (human Fibroblast; MTS; 20 µM, 24 h).
With `COC(C)(C)CCC[C@](C)(O)[C@H]1CC[C@]2(C)[C@@H]1[C@H](O)C[C@@H]1[C@@]3(C)CC[C@H](O)C(C)(C)[C@@H]3CC[C@]12C` the IC80 was greater than 100 µM (BEAS-2B; MTT; 72 h).
For `C[C@H](Nc1ccnc(Nc2cccc(-c3cccnc3)c2)n1)C(=O)O`, the pEC50 was less than 5.10 (MV4-11; ATP luminescence; 72 h).
`CCN(CC)CCOC(=O)C1(c2ccc([N+](=O)[O-])cc2)CCCC1` has a pIC50 of less than 4.70 (HN-6; 72 h).
For `CCc1ncn(CC(c2c[nH]c3ccc(C)cc23)c2c[nH]c3ccc(C)cc23)c1C(=O)OC`, the inhibition was 6.7% (human Fibroblast; MTS; 20 µM, 24 h).
`COC(=O)c1cccc(-c2cccc(Nc3nccc(NC(C)C)n3)c2)c1` gave a pEC50 of 5.31 (MV4-11; ATP luminescence; 72 h).
`COc1ccc(-c2ccc(-c3ccc(C(=N)N)nc3)s2)cc1Cl` gave a GI50 of 1.87 µM (LOX IMVI; SRB).
`CC(C)(CO)Cn1nc(-c2ccc3nc(OC4CC4)ccc3c2)c2c(N)ncnc21` has a GI50 of greater than 10 µM (CRL8155).
The pEC50 of `CC(C)Nc1ccnc(Nc2cccc(-c3ccncc3)c2)n1` is reported as less than 4.82 (MV4-11; ATP luminescence; 72 h).
For `CC(C)(CO)Cn1nc(-c2ccc3cc(OC4CC4)ccc3c2)c2c(N)ncnc21`, the GI50 was greater than 10 µM (CRL8155).
The pEC50 of `Fc1ccc(Nc2nccc(NC3CCCCC3)n2)cc1` is reported as less than 5.52 (MV4-11; ATP luminescence; 72 h).
